Experimental data: paper PMC3052282 (Journal of biomolecular screening, 2010)
Entries after “also recorded” stand apart in the source; their conditions may differ.

Columns and labels:
DnaK-DnaJ [1] = biological target: T1, DnaK-DnaJ (Escherichia coli, UniProt P0A6Y8); test: High throughput ATPase assay of DnaK-DnaJ; assay type: biochemical; conditions: for inhibition of DnaK-DnaJ ATPase activity upon re-testing: repurchased (fresh) samples
[2] = biological target: firefly luciferase [luciferase: P08659]; test: ELISA
[3] = biological target: DnaK binding to luciferase (Escherichia coli, UniProt P0A6Y8); test: ELISA of DnaK binding to the model substrate firefly luciferase; conditions: 0.05 μM DnaK + 1 mM ATP
DnaK-DnaJ [4] = biological target: T1, DnaK-DnaJ; test: DnaJ-mediated stimulation of ATP turnover by DnaK; assay type: biochemical; conditions: DnaK 0.6 μM
Summary of the method: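 E. coli DnaK (purified) at 0.6 µM with DnaJ titrated, in 100 mM Tris-HCl, 20 mM KCl, 6 mM MgCl2, 0.01% Triton X-100, pH 7.4. Reaction started with 7 mM ATP stock and run 3 h at 37 °C. Quinaldine red–molybdate reagent added for 2 min, quenched with sodium citrate, then 15 min at 37 °C. Absorbance read at 530 nm; triplicates.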

DnaK = DnaK (Escherichia coli, UniProt P0A6Y8); test: Intrinsic ATPase activity of DnaK; assay type: biochemical; conditions: without DnaJ stimulation
Chain of DnaK (P0A6Y8 whole entry): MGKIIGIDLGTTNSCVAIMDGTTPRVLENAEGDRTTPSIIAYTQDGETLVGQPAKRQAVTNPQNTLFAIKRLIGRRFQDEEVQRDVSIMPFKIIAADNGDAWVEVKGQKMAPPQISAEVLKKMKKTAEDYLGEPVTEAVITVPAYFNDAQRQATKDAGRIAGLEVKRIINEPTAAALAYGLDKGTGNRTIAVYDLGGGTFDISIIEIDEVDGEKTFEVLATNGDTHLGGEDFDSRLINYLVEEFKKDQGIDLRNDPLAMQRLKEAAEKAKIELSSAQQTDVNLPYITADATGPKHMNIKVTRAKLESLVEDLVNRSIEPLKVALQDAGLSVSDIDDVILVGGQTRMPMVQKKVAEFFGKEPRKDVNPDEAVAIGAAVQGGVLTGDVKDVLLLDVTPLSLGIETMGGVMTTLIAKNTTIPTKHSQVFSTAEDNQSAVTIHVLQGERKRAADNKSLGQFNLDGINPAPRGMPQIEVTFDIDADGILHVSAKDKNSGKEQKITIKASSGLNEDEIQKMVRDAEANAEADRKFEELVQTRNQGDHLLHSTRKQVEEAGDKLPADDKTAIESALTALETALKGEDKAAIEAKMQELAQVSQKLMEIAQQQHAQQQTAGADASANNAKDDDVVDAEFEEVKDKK

T1 sequence (P0A6Y8 whole entry): as above
Chain of DnaK binding to luciferase (P0A6Y8 whole entry): as above
Chain of Escherichia coli heat shock protein 70 (Hsp70/DnaK) (P0A6Y8 whole entry): as above
Chain of firefly luciferase [luciferase: P08659] (P08659 whole entry): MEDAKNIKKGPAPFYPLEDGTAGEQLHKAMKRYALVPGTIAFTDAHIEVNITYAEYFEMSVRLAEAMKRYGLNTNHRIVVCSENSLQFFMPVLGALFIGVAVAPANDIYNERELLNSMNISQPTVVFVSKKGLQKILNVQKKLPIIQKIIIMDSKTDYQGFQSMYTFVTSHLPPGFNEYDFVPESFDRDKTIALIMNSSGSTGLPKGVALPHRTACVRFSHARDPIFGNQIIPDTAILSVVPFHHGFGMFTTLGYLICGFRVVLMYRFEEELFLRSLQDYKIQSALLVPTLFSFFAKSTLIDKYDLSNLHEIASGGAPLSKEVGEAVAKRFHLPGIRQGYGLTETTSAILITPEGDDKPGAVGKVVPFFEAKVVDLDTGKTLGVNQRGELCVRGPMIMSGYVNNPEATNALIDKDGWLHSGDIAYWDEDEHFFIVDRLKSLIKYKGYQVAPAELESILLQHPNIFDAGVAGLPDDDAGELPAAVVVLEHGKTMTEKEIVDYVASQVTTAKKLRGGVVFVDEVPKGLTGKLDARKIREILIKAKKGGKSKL

Row | Molecule | IC50 (DnaK-DnaJ [1]) | inhibition of DnaK-DnaJ ATPase activity upon re-testing (DnaK-DnaJ [1]) | also measured
1 | Cc1cc(C(F)(F)F)c(C#N)c(SCC(=O)c2ccccc2)n1 [3a, 6-methyl-2-((2-oxo-2-phenylethyl)thio)-4-(trifluoromethyl)nicotinonitrile] | > 500 µM | – | –
2 | CCCCCCn1c(N)c(C(=O)OCC)c2nc3ccccc3nc21 [2b, ethyl 2-amino-1-hexyl-1H-pyrrolo[2,3-b]quinoxaline-3-carboxylate] | > 500 µM | – | –
3 | CCc1ccc(C2Nc3ccc(C(=O)O)cc3C3C=CCC32)cc1 (stereo not drawn) [1d, 4-(4-ethylphenyl)-3a,4,5,9b-tetrahydro-3H-cyclopenta[c]quinoline-8-carboxylic acid] | – | none of these compounds were inhibitors | –
4 | O=C(O)c1ccc2c(c1)C1C=CCC1C(c1ccc(Cl)cc1)N2 (stereo not drawn) [1b, 4-(4-chlorophenyl)-3a,4,5,9b-tetrahydro-3H-cyclopenta[c]quinoline-8-carboxylic acid] | – | none of these compounds were inhibitors | –
5 | O=C(O)c1ccc2c(c1)C1C=CCC1C(c1cccc(C(F)(F)F)c1)N2 (stereo not drawn) [1c, 4-(3-(trifluoromethyl)phenyl)-3a,4,5,9b-tetrahydro-3H-cyclopenta[c]quinoline-8-carboxylic acid] | – | none of these compounds were inhibitors | –
6 | Escherichia coli heat shock protein 70 (Hsp70/DnaK) (from UniProt P0A6Y8 1-638) (natural protein) | – | – | Kd [2]: 0.26 µM
7 | COc1cc(C(=O)NS(=O)(=O)c2ccccc2C)ccc1Cc1cn(C)c2ccc(NC(=O)OC3CCCC3)cc12 [3c, cyclopentyl (3-(2-methoxy-4-((o-tolylsulfonyl)carbamoyl)benzyl)-1-methyl-1H-indol-5-yl) carbamate] | 37 ± 1 µM | – | effect on apparent affinity of DnaK for luciferase [3]: significantly improved the apparent affinity; also recorded: significantly enhanced this interaction; K0.5 of DnaJ (DnaK-DnaJ [4]; in presence of 25 μM compound): 0.18 ± 0.01 µM; K0.5 of DnaJ (DnaK-DnaJ [4]; in presence of 50 μM compound): 0.96 ± 0.16 µM; K0.5 of DnaJ (DnaK-DnaJ [4]; in presence of 100 μM compound): greater than 2 μM; effect on the intrinsic ATPase activity of DnaK (DnaK): little effect on the intrinsic ATPase activity
8 | O=C(O)c1cccc2c1NC(c1ccc([N+](=O)[O-])cc1)C1CC=CC21 (stereo not drawn) [1a, 4-(4-nitrophenyl)-3a,4,5,9b-tetrahydro-3H-cyclopenta[c]quinoline-6-carboxylic acid] | – | none of these compounds were inhibitors | –
9 | CCOC(=O)c1c(N)n(-c2ccccc2)c2nc3ccccc3nc12 [2a, ethyl 2-amino-1-phenyl-1H-pyrrolo[2,3-b]quinoxaline-3-carboxylate] | > 500 µM | – | –
10 | CCOC(=O)c1c(N)sc2c1CCN(C(C)=O)C2 [3b, ethyl 6-acetyl-2-amino-4,5,6,7-tetrahydrothieno[2,3-c]pyridine-3-carboxylate] | > 500 µM | – | –
